Experimental data from ChEMBL document CHEMBL1155539, “Discovery of 4-[1-[([1-[4-(trifluoromethyl)benzyl]-1H-indol-7-yl]carbonyl)amino]cyclopropyl]benzoic acid (MF-766), a highly potent and selective EP4 antagonist for treating inflammatory pain” (Bioorg Med Chem Lett, 2010).
pKi: −log10 of the molar value.

Assays:
[1] = molecular target: T1, Prostaglandin D2 receptor (Homo sapiens, UniProt Q13258); test: Displacement of [3H]PGD2 from human Prostanoid DP1 receptor expressed in HEK293-EBNA cells after 60 mins by scintillation counting; assay type: cell-based
T1 sequence (Q13258 whole entry): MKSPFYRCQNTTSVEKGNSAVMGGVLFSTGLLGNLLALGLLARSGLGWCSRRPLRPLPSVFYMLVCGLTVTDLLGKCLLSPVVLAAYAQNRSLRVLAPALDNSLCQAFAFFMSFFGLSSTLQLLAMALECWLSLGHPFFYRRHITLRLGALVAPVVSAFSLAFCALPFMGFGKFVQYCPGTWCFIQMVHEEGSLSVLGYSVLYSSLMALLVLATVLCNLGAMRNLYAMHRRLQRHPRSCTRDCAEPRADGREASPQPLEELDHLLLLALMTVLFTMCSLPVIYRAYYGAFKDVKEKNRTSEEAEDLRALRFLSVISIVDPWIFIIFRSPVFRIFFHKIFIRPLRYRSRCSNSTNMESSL

[2] = Bioavailability in Sprague-Dawley rat at 5 mg/kg, iv and 20 mg/kg, po; assay type: ADME, organism-based; conditions: in vivo
Method in brief: (§1)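 Sprague-Dawley rats dosed iv at 5 mg/kg and po at 20 mg/kg. The iv group was n = 2 males given the free acid in 60% PEG 200 at 1 mL/kg. PK parameters were derived from plasma levels.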

[3] = molecular target: T2, Prostaglandin E2 receptor EP3 subtype (Homo sapiens, UniProt P43115); test: Displacement of [3H]PGE2 from human prostanoid EP3 receptor expressed in HEK293-EBNA cells after 60 mins by scintillation counting; assay type: cell-based
T2 sequence (P43115 whole entry): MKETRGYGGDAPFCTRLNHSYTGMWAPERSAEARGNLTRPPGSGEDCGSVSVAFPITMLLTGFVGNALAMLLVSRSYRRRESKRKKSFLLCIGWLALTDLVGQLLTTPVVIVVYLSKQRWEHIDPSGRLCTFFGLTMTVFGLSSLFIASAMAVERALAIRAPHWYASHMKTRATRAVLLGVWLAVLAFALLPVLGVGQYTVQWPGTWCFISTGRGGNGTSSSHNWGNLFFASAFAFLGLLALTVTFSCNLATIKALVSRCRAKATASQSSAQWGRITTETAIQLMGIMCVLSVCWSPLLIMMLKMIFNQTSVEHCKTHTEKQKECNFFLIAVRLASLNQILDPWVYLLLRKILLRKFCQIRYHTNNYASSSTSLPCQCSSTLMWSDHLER

Rattus norvegicus [4] = test: Antiinflammatory activity in rat assessed as inhibition of complete Freund's adjuvant-induced primary paw swelling at 0.001 to 1 mg/kg administered daily once 9 days after adjuvant challenge measured on day 18; assay type: functional; set-up: scale not given: the % may be the effect or the level left; conditions: dose mg/kg 0.001-1
Method in brief: (§2)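 Rat adjuvant-induced arthritis model with daily dosing in mg/kg/day. Dose groups were 0, 0.001, 0.01, 0.1 and 1 mg/kg, plus a non-AIA control group. Primary and secondary paw swelling were scored as % inhibition relative to vehicle-treated arthritic rats, and ED50 was estimated from the dose–response.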

Rattus norvegicus [5] = test: Antiinflammatory activity in rat assessed as inhibition of complete Freund's adjuvant-induced paw swelling administered daily once 9 days after adjuvant challenge measured on day 18; assay type: functional; conditions: read-out: ED50; method in brief: as §2
Rattus norvegicus [6] = test: Antiinflammatory activity in rat assessed as inhibition of complete Freund's adjuvant-induced secondary paw swelling at 0.001 to 1 mg/kg administered daily once 9 days after adjuvant challenge measured on day 18; assay type: functional; set-up: scale not given: the % may be the effect or the level left; conditions: dose mg/kg 0.001-1; method in brief: as §2
Prostacyclin receptor = Prostacyclin receptor (Homo sapiens, UniProt P43119); test: Displacement of [3H]iloprost from human prostanoid IP receptor expressed in HEK293-EBNA cells after 60 mins by scintillation counting; assay type: cell-based
Chain of Prostacyclin receptor (P43119 whole entry): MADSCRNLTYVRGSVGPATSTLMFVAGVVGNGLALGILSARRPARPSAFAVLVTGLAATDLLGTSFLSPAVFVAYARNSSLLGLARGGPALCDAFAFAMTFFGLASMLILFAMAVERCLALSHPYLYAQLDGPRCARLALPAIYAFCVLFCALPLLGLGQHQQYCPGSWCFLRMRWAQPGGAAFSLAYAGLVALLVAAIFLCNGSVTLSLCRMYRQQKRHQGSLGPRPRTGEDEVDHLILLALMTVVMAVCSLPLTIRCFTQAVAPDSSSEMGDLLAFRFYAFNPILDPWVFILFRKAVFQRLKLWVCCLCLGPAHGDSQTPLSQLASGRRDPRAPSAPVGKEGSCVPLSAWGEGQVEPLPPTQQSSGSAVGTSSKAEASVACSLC

[7] = AUC (0 to 24 hrs) in Sprague-Dawley rat at 20 mg/kg, po; assay type: ADME, organism-based; set-up: time < 24 hr, dose 20 mg/kg, route oral; conditions: plasma; method in brief: as §1
[8] = molecular target: Prostaglandin F2-alpha receptor (Homo sapiens, UniProt P43088); test: Displacement of [3H]PGF2alpha from human prostanoid FP receptor expressed in HEK293-EBNA cells after 60 mins by scintillation counting; assay type: cell-based
Chain of Prostaglandin F2-alpha receptor (P43088 whole entry): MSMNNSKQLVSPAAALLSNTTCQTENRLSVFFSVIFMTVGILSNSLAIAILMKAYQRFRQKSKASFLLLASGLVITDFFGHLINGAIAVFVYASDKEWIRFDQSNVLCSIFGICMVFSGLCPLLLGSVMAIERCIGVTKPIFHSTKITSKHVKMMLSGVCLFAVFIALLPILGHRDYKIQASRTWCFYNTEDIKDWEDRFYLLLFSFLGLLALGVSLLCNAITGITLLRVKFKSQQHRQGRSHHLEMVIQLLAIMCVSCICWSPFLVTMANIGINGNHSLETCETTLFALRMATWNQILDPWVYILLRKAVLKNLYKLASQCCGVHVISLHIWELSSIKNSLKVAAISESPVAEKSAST

[9] = Drug level in complete Freund's adjuvant challenged rat administered daily once 9 days after adjuvant challenge measured on day 18 after 24 hrs post dose; assay type: ADME, organism-based; conditions: in vivo, read-out: Drug uptake
Method in brief: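 In a separate rat AIA experiment with daily dosing, plasma drug levels were measured 2 h and 24 h after the final dose.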

Hepatocyte = test: Oxidative metabolism in rat hepatocytes assessed as protein covalent binding after 2 hrs; assay type: ADME, cell-based
Method in brief: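 [3H]-labelled compound incubated with fresh rat or human hepatocytes for 2 h. Covalent protein binding was expressed as pmol-equiv/mg protein, and samples were checked for tritium loss by HPLC with radiometric detection.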

[10] = Elimination half life in Sprague-Dawley rat at 5 mg/kg, iv and 20 mg/kg, po; assay type: ADME, organism-based; conditions: in vivo, read-out: beta t1/2 (converted); method in brief: as §1

pKi [1]: 5.78
bioavailability [2]: 86%
pKi [3]: 5.13
pKi (Prostacyclin receptor): < 4.66
AUC(0-t) at 24 h [7]: 150 µM·h
pKi [8]: 5.19
concentration at 24 h [9]: 3.1 nM
Activity (Hepatocyte): 61 pmolequiv/mg
half-life [10]: 276 min
Structure (SMILES): O=C(O)c1ccc(C2(NC(=O)c3cccc4ccn(Cc5ccc(C(F)(F)F)cc5)c34)CC2)cc1
Activity (Rattus norvegicus [4]): 70%
ED50 (Rattus norvegicus [5]): 0.004 mg/kg/day
Activity (Rattus norvegicus [6]): 100%
